According to ChEMBL document CHEMBL1142692, “Synthesis and biological evaluation of meperidine analogues at monoamine transporters” (J Med Chem, 2005):
Several values for one entry are separate records, joined by “and”; a condition that tells them apart may be missing. Equal entries are not always repeated.

Tests used:
Mu-type opioid receptor [1] = target: T1, Mu-type opioid receptor (Homo sapiens, UniProt P35372); assay: Inhibition of [3H]DAMGO binding to mu-opioid receptor
[2] = Ratio of binding affinity of mu-opioid receptor and serotonin transporter
[3] = target: T2, Sodium-dependent dopamine transporter (Rattus norvegicus, UniProt P23977); assay: Inhibitory concentration against [3H]DA uptake in rat brain tissue; type: functional, tissue-based
T2 sequence (P23977 whole entry): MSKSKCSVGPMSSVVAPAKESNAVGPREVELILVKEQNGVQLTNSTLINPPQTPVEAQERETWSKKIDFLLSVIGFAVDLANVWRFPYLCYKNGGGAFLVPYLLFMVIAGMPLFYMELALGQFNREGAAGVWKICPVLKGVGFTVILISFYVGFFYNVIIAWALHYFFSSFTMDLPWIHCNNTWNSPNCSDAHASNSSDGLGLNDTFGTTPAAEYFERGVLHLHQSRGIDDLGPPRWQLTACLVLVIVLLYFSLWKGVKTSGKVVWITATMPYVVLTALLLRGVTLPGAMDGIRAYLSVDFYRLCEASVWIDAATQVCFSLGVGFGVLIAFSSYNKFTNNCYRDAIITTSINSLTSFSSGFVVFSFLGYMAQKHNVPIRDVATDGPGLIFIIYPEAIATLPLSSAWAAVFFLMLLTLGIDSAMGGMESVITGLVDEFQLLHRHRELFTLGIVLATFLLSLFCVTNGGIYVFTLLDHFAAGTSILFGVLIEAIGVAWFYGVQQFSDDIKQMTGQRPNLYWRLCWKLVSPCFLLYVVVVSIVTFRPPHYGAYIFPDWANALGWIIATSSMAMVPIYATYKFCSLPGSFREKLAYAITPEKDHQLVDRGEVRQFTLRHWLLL
Procedure, shortened: (§1)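 Rat caudate-putamen chopped into 225 µm slices, suspended in oxygenated modified Krebs-HEPES buffer at 37 °C. Tissue preincubated 5 min with drug, then [3H]dopamine (final 15 nM) added for 5 min. Uptake stopped with ice-cold buffer and filtration; accumulated label extracted and counted by liquid scintillation. Specific uptake reported after subtracting filter binding. Single-concentration values are % inhibition at 100 µM.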

[4] = target: T3, Norepinephrine transporter (Rattus norvegicus, UniProt Q9WTR4); assay: Inhibition of [3H]-nisoxetine binding to rat norepinephrine transporter
T3 sequence (Q9WTR4 whole entry): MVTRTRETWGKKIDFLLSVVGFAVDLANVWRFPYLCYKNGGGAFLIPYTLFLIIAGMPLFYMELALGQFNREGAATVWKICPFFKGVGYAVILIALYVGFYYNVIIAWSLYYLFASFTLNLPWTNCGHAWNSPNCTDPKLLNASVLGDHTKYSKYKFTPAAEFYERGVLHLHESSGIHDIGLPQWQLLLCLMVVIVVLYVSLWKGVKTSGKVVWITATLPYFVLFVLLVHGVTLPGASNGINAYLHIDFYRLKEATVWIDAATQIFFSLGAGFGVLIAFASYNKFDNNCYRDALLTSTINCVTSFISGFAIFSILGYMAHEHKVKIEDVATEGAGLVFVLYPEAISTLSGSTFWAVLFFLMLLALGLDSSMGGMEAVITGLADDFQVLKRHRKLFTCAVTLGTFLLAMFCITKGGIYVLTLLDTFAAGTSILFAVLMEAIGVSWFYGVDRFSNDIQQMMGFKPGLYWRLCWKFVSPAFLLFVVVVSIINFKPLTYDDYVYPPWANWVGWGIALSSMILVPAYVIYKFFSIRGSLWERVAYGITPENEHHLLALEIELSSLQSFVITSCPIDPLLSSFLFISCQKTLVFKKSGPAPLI
Procedure, shortened: (§2)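 Male Sprague-Dawley rat frontal cortex membranes in 50 mM Tris, 120 mM NaCl, 5 mM KCl, pH 7.4, 8 mg tissue per tube. Incubated with [3H]nisoxetine (final 0.5 nM) for 1 h on ice, then filtered. Desipramine defines nonspecific binding. Single-concentration values are % specific binding remaining at 10 µM. Mean ± SEM of three experiments in triplicate.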

Mu-type opioid receptor [5] = target: T1, Mu-type opioid receptor; assay: Percent inhibition of [3H]DAMGO binding to rat brain mu-opioid receptor at 100 uM; conditions: target entry is the homologue from another species
[6] = target: T4, Monoamine transporters; serotonin & dopamine (Homo sapiens) (UniProt P31645+Q01959); assay: Ratio of binding affinity for dopamine and serotonin transporters; type: protein assay
T4 sequence (P31645 whole entry, looked up): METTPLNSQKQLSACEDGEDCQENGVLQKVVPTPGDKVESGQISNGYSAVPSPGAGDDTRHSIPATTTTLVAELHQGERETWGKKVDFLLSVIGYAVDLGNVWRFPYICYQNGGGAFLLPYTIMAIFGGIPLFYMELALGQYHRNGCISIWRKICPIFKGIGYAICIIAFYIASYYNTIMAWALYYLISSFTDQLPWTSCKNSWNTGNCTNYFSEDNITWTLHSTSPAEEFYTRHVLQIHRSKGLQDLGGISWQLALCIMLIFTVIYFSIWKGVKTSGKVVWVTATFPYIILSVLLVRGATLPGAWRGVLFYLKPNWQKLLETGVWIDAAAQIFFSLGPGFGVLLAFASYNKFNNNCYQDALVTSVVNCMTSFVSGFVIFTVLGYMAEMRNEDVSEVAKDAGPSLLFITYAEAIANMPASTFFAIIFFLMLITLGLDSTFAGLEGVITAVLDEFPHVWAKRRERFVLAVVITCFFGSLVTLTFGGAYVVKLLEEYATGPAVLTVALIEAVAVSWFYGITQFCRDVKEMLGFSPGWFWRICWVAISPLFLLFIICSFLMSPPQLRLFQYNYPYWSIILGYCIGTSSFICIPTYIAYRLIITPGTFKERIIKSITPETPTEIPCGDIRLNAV
T4 sequence (Q01959 whole entry, looked up): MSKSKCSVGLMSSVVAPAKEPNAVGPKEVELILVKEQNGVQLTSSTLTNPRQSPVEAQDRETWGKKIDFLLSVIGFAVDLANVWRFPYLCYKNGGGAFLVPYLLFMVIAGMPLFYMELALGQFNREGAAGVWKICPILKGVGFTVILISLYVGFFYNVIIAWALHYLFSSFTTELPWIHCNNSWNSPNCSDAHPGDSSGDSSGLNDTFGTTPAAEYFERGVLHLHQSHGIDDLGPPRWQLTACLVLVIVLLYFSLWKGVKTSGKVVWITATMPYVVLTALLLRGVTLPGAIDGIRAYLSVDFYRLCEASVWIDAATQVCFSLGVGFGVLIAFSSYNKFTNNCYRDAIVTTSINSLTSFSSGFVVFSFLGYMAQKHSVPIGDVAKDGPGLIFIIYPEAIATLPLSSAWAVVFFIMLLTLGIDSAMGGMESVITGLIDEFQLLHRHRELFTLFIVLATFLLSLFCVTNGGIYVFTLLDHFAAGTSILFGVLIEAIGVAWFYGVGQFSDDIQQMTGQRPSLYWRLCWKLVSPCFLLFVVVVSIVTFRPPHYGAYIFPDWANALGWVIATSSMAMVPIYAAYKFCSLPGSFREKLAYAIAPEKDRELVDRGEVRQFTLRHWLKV
Procedure, shortened: (§3)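 Ratio of Ki values, DAT/SERT. DAT Ki from [3H]WIN 35,428 (1.5 nM) competition in rat caudate-putamen membranes on ice, 1 h. SERT Ki from [3H]paroxetine (0.2 nM) binding to rat midbrain membranes, 90 min at room temperature, with 1 µM citalopram defining nonspecific binding.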

[7] = Ratio of binding affinity for mu-opioid receptor and dopamine transporter
[8] = target: T2, Sodium-dependent dopamine transporter; assay: Inhibition of [3H]-DA uptake in rat brain; type: functional, tissue-based; procedure, shortened: as §1
[9] = target: Norepinephrine transporter (Rattus norvegicus) (UniProt Q9WTR4); assay: Percent inhibition of [3H]nisoxetine binding to norepinephrine transporter at 10 uM
Sequence of Norepinephrine transporter (Rattus norvegicus) (Q9WTR4 as listed by the source): as the sequence (Q9WTR4 whole entry) above

[10] = target: Sodium-dependent dopamine transporter (Rattus norvegicus) (UniProt P23977); assay: Percent inhibition of [3H]dopamine uptake in rat brain tissue at 100 uM; type: functional, tissue-based; procedure, shortened: as §1
Sequence of Sodium-dependent dopamine transporter (Rattus norvegicus) (P23977 whole entry): as the sequence (P23977 whole entry) above

Mu-type opioid receptor [11] = target: T1, Mu-type opioid receptor; assay: Inhibition of [3H]-DAMGO binding to mu-opioid receptor
[12] = Ratio of binding affinity of mu-opioid receptor and Serotonin transporter
[13] = target: T4, Monoamine transporters; serotonin & dopamine (Homo sapiens); assay: Ratio of binding affinity of dopamine and Serotonin transporters; type: protein assay; procedure, shortened: as §3
[14] = Ratio of binding affinity of mu-opioid receptor and dopamine transporter
[15] = target: T4, Monoamine transporters; serotonin & dopamine (Homo sapiens); assay: Ratio of binding affinity of dopamine and serotonin transporters; type: protein assay; procedure, shortened: as §3
Mu-type opioid receptor [16] = target: T1, Mu-type opioid receptor; assay: Inhibition of [3H]DAMGO binding to mu-opioid receptor at 100 uM
[17] = target: Sodium-dependent dopamine transporter (Rattus norvegicus) (UniProt P23977); assay: Percent inhibition of [3H]DA uptake in rat brain tissue at 100 uM; type: functional, tissue-based; procedure, shortened: as §1
[18] = target: Sodium-dependent dopamine transporter (Rattus norvegicus) (UniProt P23977); conditions: Brain, 100 uM
[19] = target: Sodium-dependent dopamine transporter (Rattus norvegicus) (UniProt P23977); conditions: Brain, 100 uM; remark: listed apart in the source
[20] = target: T3, Norepinephrine transporter; assay: Inhibition of [3H]nisoxetine binding to rat norepinephrine transporter at 10 uM; procedure, shortened: as §2
[21] = target: Sodium-dependent dopamine transporter (Rattus norvegicus) (UniProt P23977); assay: Percent inhibition of [3H]WIN-35428 binding to rat Dopamine transporter at 100 uM
Procedure, shortened: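 Male Sprague-Dawley rat caudate-putamen membranes in modified Krebs-HEPES buffer, pH 7.4. Drug preincubated 5 min, then [3H]WIN 35,428 (final 1.5 nM) added for 1 h on ice, followed by filtration. Value is % inhibition at 100 µM.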

Mu-type opioid receptor [22] = target: T1, Mu-type opioid receptor; assay: Inhibition of [3H]-DAMGO binding to mu opioid receptor at 10 uM
[23] = Ratio of binding affinity of mu-opioid receptor and dopamine taransporter
[24] = target: T2, Sodium-dependent dopamine transporter; assay: Inhibitory concentration against [3H]dopamine uptake in rat brain tissue; type: functional, tissue-based
Procedure, shortened: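 Rat caudate-putamen chopped into 225 µm slices, suspended in Krebs-HEPES buffer pregassed with 95% O2/5% CO2 at 37 °C. Tissue preincubated 5 min with or without drug (highest 100 µM), then [3H]dopamine (15 nM final) added for 5 min. Stopped with ice-cold buffer and filtration; accumulated label extracted and counted by scintillation; filter binding subtracted. Three experiments in triplicate.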

T1 sequence (P35372 whole entry): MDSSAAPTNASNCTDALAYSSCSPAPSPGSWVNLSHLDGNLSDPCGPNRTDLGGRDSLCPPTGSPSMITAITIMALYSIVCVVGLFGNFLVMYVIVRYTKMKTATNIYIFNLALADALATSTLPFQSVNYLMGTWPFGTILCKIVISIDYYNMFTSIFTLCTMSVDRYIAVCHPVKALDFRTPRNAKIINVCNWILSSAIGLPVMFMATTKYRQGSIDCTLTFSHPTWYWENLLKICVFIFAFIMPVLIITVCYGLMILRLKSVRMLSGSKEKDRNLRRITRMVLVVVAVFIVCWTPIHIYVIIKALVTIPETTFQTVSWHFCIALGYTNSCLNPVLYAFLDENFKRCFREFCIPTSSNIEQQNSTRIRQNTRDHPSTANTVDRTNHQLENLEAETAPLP

| SMILES | Ki (Mu-type opioid receptor [1]) | Ratio [2] | IC50 [3] | Ki [4] | inhibition (Mu-type opioid receptor [5]) | inhibition [9] | inhibition [10] | Ratio [14] | Ratio [15] | other results |
| --- | --- | --- | --- | --- | --- | --- | --- | --- | --- | --- |
| CCOC(=O)C1(c2ccc(I)cc2)CCN(C)CC1 | 2.35 µM | 111 | 11.1 µM | 519 µM | – | – | – | – | – | – |
| CN1CCC(C#N)(c2ccc(Cl)c(Cl)c2)CC1 | 40 µM | 49.7 | – | – | 46% | 94.1% | – | – | – | Ratio [6]: 3.32; Ratio [7]: 15; IC50 [8]: 11.1 µM |
| CCOC(=O)C1(c2ccc(F)cc2)CCN(C)CC1 | – | – | – | – | – | 71.9% | 47% | – | – | Ratio (Mu-type opioid receptor [11]): 0.14; Ratio [12]: 4.77; Ratio [13]: 34.7 |
| CCOC(=O)C1(c2ccc(C)cc2)CCN(C)CC1 | 2.67 µM | 1.66 | 76.2 µM | – | – | 57.6% | – | 0.22 | 7.69 | – |
| CN1CCC(C#N)(c2ccc(Cl)cc2)CC1 | – | 0.18 | – | – | 51% | 106% | – | 1.67 | 4.31 | Ki (Mu-type opioid receptor [16]): 36.8 µM; inhibition [17]: 36% |
| CCOC(=O)C1(c2ccc(Cl)cc2)CCN(C)CC1 | 4.41 µM | 15.9 | – | 601 µM | – | – | – | 1.08 | 14.8 | IC50 [8]: 26.9 µM |
| Cc1ccc(C2(C#N)CCN(C)CC2)cc1 | 40.6 µM | 2.96 | – | – | – | 103% | – | 0.97 | 3.05 | inhibition [18]: 46%; inhibition [19]: 22% |
| CCOC(=O)C1(c2ccc(Cl)c(Cl)c2)CCN(C)CC1 | 2.04 µM | 109 | 6.01 µM and 1.4 µM | 74.5 µM | – | – | 22% | 16.3 | 6.68 | – |
| CN1CCC(C#N)(c2ccc(F)cc2)CC1 | – | – | – | – | 15% | – | – | – | – | Ki [20]: 101 µM; inhibition [21]: 45%; inhibition [17]: 8% |
| CN1CCC(C#N)(c2ccc3ccccc3c2)CC1 | – | 123 | – | – | 61% | 88.1% | 11% | 6.53 | 18.9 | Ki (Mu-type opioid receptor [16]): 15.4 µM |
| CN1CCC(C#N)(c2ccc(I)cc2)CC1 | – | 40.2 | – | – | 61% | – | – | – | 19.4 | Ki (Mu-type opioid receptor [16]): 17.3 µM; inhibition (Mu-type opioid receptor [22]): 93.6%; Ratio [23]: 2.07; IC50 [24]: 36.7 µM |
| CCOC(=O)C1(c2ccc3ccccc3c2)CCN(C)CC1 | 2.03 µM | 282 | 3.19 µM and 11.6 µM | 71.1 µM | – | – | 16% | 1.78 | 158 | – |
